Results as given in ChEMBL document CHEMBL1141056, “Aqua mediated synthesis of substituted 2-amino-4H-chromenes and in vitro study as antibacterial agents” (Bioorg Med Chem Lett, 2005).

Legend:
Type in all cases: functional, organism-based
[1] = tested on: Staphylococcus aureus; assay: Antibacterial activity against Staphylococcus aureus (ATCC 25923) at concentration 16.0 uM/ml in dimethylformamide, + = resistant
Outline: (§1)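 Broth microdilution MIC per NCCLS standard protocol. Compounds dissolved in DMF and doubling-diluted in Mueller Hinton broth across 0.5–128 µg/ml; ampicillin run alongside. Inoculum adjusted to McFarland 0.5 and diluted to approx. 5×10^5 cfu/ml final per well. Plates held overnight at 37 °C. Growth scored per concentration: + resistant, − susceptible. Each plate carried broth+inoculum and broth-only control wells.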

[2] = tested on: Pseudomonas aeruginosa; assay: Antibacterial activity against Pseudomonas aeruginosa (ATCC 27853) at concentration 8.0 uM/ml in dimethylformamide, + = resistant; outline: as §1
[3] = tested on: Staphylococcus aureus; assay: Antibacterial activity against Staphylococcus aureus (ATCC 25923) at concentration 8.0 uM/ml in dimethylformamide, + = resistant; outline: as §1
[4] = tested on: Staphylococcus aureus; assay: Antibacterial activity against Staphylococcus aureus (ATCC 25923) at concentration 4.0 uM/ml in dimethylformamide, + = resistant; outline: as §1
[5] = tested on: Staphylococcus aureus; assay: Antibacterial activity against Staphylococcus aureus (ATCC 25923) at concentration 1.0 uM/ml in dimethylformamide, + = resistant; outline: as §1
[6] = tested on: Pseudomonas aeruginosa; assay: Antibacterial activity against Pseudomonas aeruginosa (ATCC 27853) at concentration 32.0 uM/ml in dimethylformamide, + = resistant; outline: as §1
[7] = tested on: Pseudomonas aeruginosa; assay: Antibacterial activity against Pseudomonas aeruginosa (ATCC 27853) at concentration 0.5 uM/ml in dimethylformamide, + = resistant; outline: as §1
[8] = tested on: Pseudomonas aeruginosa; assay: Antibacterial activity against Pseudomonas aeruginosa (ATCC 27853) at concentration 4.0 uM/ml in dimethylformamide, + = resistant; outline: as §1
[9] = tested on: Escherichia coli; assay: Antibacterial activity against Escherichia coli (ATCC 25922) at concentration 64.0 uM/ml in dimethylformamide, + = resistant; outline: as §1
[10] = tested on: Pseudomonas aeruginosa; assay: Antibacterial activity against Pseudomonas aeruginosa (ATCC 27853) at concentration 1.0 uM/ml in dimethylformamide, + = resistant; outline: as §1
[11] = tested on: Escherichia coli; assay: Antibacterial activity against Escherichia coli (ATCC 25922) at concentration 8.0 uM/ml in dimethylformamide, + = resistant; outline: as §1
[12] = tested on: Escherichia coli; assay: Antibacterial activity against Escherichia coli (ATCC 25922) at concentration 32.0 uM/ml in dimethylformamide, + = resistant; outline: as §1
[13] = tested on: Staphylococcus aureus; assay: Antibacterial activity against Staphylococcus aureus (ATCC 25923) at concentration 0.5 uM/ml in dimethylformamide, + = resistant; outline: as §1
[14] = tested on: Pseudomonas aeruginosa; assay: Antibacterial activity against Pseudomonas aeruginosa (ATCC 27853) at concentration 16.0 uM/ml in dimethylformamide, + = resistant; outline: as §1
[15] = tested on: Escherichia coli; assay: Antibacterial activity against Escherichia coli (ATCC 25922) at concentration 4.0 uM/ml in dimethylformamide, + = resistant; outline: as §1
[16] = tested on: Escherichia coli; assay: Antibacterial activity against Escherichia coli (ATCC 25922) at concentration 2.0 uM/ml in dimethylformamide, + = resistant; outline: as §1
[17] = tested on: Escherichia coli; assay: Antibacterial activity against Escherichia coli (ATCC 25922) at concentration 0.5 uM/ml in dimethylformamide, + = resistant; outline: as §1
[18] = tested on: Staphylococcus aureus; assay: Antibacterial activity against Staphylococcus aureus (ATCC 25923) at concentration 2.0 uM/ml in dimethylformamide, + = resistant; outline: as §1
[19] = tested on: Escherichia coli; assay: Antibacterial activity against Escherichia coli (ATCC 25922) at concentration 16.0 uM/ml in dimethylformamide, + = resistant; outline: as §1
[20] = tested on: Pseudomonas aeruginosa; assay: Antibacterial activity against Pseudomonas aeruginosa (ATCC 27853) at concentration 2.0 uM/ml in dimethylformamide, + = resistant; outline: as §1
[21] = tested on: Staphylococcus aureus; assay: Antibacterial activity against Staphylococcus aureus (ATCC 25923)i at concentration 32.0 uM/ml in dimethylformamide, + = resistant; outline: as §1
[22] = tested on: Escherichia coli; assay: Antibacterial activity against Escherichia coli (ATCC 25922) at concentration 1.0 uM/ml in dimethylformamide, + = resistant; outline: as §1
[23] = tested on: Pseudomonas aeruginosa; assay: Antibacterial activity against Pseudomonas aeruginosa (ATCC 27853) at concentration 64.0 uM/ml in dimethylformamide, + = resistant; outline: as §1
[24] = tested on: Staphylococcus aureus; assay: Antibacterial activity against Staphylococcus aureus (ATCC 25923) at concentration 64.0 uM/ml in dimethylformamide, + = resistant; outline: as §1
[25] = tested on: Staphylococcus aureus; assay: Antibacterial activity against Staphylococcus aureus (ATCC 25923) at concentration 32.0 uM/ml in dimethylformamide, + = resistant; outline: as §1

Measured: MIC

N#CC1=C(N)Oc2ccc3ccccc3c2C1c1cc2ccccc2nc1Cl (stereo not given)
Resistant: [1] | [2] | [3] | [4] | [5] | [6] | [7] | [8] | [9] | [10] | [11] | [12] | [13] | [14] | [15] | [16] | [17] | [18] | [19] | [20] | [21] | [22]

N#CC1=C(N)Oc2cc(O)ccc2C1c1ccccc1 (stereo not given)
Resistant: [23] | [1] | [2] | [3] | [4] | [5] | [6] | [7] | [8] | [9] | [10] | [11] | [12] | [13] | [14] | [15] | [16] | [17] | [18] | [19] | [24] | [20] | [22] | [25]

N#CC1=C(N)Oc2ccc3ccccc3c2C1n1ccc2ccccc21 (stereo not given)
Resistant: [1] | [2] | [3] | [4] | [5] | [6] | [7] | [8] | [9] | [10] | [11] | [12] | [13] | [14] | [15] | [16] | [17] | [18] | [19] | [24] | [20] | [22] | [25]

N#CC1=C(N)Oc2cc(O)ccc2C1n1ccc2ccccc21 (stereo not given)
Resistant: [1] | [2] | [3] | [4] | [5] | [6] | [7] | [8] | [9] | [10] | [11] | [12] | [13] | [14] | [15] | [16] | [17] | [18] | [19] | [24] | [20] | [22] | [25]

N#CC1=C(N)Oc2ccc3ccccc3c2C1c1ccccc1 (stereo not given)
Resistant: [1] | [2] | [3] | [4] | [5] | [6] | [7] | [8] | [9] | [10] | [11] | [12] | [13] | [14] | [15] | [16] | [17] | [18] | [19] | [24] | [20] | [22] | [25]
